Data as given in ChEMBL document CHEMBL1132588, “Synthesis, CoMFA analysis, and receptor docking of 3,5-diacyl-2, 4-dialkylpyridine derivatives as selective A3 adenosine receptor antagonists” (J Med Chem, 1999).

Key:
[1] = molecular target: T1, Adenosine receptor A3 (Homo sapiens) (UniProt P0DMS8); assay: (§1) Displacement of specific [125 I]AB-MECA binding at human Adenosine A3 receptor expressed in HEK cells; assay type: cell-based; conditions: HEK293
T1 sequence (whole entry): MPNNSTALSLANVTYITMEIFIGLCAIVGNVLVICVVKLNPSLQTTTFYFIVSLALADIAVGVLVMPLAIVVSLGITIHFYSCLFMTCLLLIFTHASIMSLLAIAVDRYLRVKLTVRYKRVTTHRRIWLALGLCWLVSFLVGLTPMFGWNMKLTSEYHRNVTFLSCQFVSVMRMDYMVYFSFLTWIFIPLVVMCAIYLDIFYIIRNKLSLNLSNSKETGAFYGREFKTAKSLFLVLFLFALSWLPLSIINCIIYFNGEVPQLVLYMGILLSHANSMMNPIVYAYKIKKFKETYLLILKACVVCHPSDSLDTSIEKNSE

[2] = molecular target: T2, Adenosine receptor A1 (Rattus norvegicus) (UniProt P25099); assay: (§2) Displacement of specific [3H]-CGS- 21680R-PIA binding to Adenosine A1 receptor in rat brain membranes.; assay type: cell membranes; conditions: concentration not given here
T2 sequence (whole entry): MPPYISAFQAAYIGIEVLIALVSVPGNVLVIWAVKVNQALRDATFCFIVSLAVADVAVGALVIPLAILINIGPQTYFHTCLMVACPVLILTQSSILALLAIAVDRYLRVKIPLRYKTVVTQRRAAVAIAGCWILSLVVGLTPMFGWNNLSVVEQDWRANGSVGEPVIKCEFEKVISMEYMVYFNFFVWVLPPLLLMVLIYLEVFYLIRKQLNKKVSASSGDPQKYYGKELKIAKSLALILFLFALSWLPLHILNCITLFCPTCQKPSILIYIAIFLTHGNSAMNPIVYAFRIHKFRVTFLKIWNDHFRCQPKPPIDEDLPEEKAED
Procedure, shortened: (§3)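 A1 binding used [3H]R-PIA on rat cerebral cortex membranes. Adenosine deaminase (3 units/mL) was included in membrane preparation, in a 30 min preincubation at 30 °C, and throughout radioligand incubation. Competitors were DMSO stocks diluted in buffer, with DMSO never above 2%.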

[3] = molecular target: T1, Adenosine receptor A3 (Homo sapiens); assay: as §1; assay type: cell-based; conditions: HEK293; concentration not given here
Procedure, shortened: (§4)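 Membranes from HEK-293 cells stably expressing human A3 receptor (clone HS-21a), or from CHO cells stably expressing rat A3 receptor (rat: n = 3-5), in 50 mM Tris, 10 mM Mg2+, 1 mM EDTA, pH 8.0. Membranes at 0.3 mg protein/mL with [125I]AB-MECA at 0.3 nM final. Nonspecific binding defined with R-PIA. Competitors were dissolved in DMSO (≤2% final) and tested at ≥5 concentrations spanning 3 log units. Bound ligand was separated by GF/B filtration with three buffer rinses; Ki was derived.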

[4] = molecular target: Adenosine receptor A2a (Rattus norvegicus) (UniProt P30543); assay: (§5) Displacement of specific [3H]-CGS- 21680 binding to Adenosine A2A receptor in rat striatal membranes; assay type: cell membranes; design: concentration or dose not given beside the values; conditions: Membrane, concentration not given here
Procedure, shortened: (§6)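 Rat striatal membranes labelled with [3H]CGS 21680 for A2A binding. Adenosine deaminase (3 units/mL) was present during membrane preparation, during a 30 min preincubation at 30 °C, and during radioligand incubation. Competitors were dissolved in DMSO and diluted in buffer (DMSO ≤2%).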

Adenosine receptor A1 = molecular target: T3, Adenosine receptor A1 (Rattus norvegicus, UniProt P25099); assay: as §2; assay type: cell membranes; conditions: in the assay text read “[3H]R-PIA” for “[3H]-CGS- 21680R-PIA”; procedure, shortened: as §3
T3 sequence (P25099 whole entry): T2 sequence (whole entry)

Adenosine receptor A3 [5] = molecular target: T4, Adenosine receptor A3 (Homo sapiens, UniProt P0DMS8); assay: as §1; assay type: cell-based, HEK293; procedure, shortened: as §4
T4 sequence (P0DMS8 whole entry): T1 sequence (whole entry)

Rattus norvegicus [6] = organism: Rattus norvegicus; assay: Ratio of binding affinities for rat A1 receptor against human A3 receptor, [Ki(rA1) / Ki (hA3)].
Procedure, shortened: (§7)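 Ratio of Ki values from binding assays. For A3, [125I]AB-MECA (final 0.3 nM) bound membranes of HEK-293 cells expressing human A3 (clone HS-21a) or CHO cells expressing rat A3, in Tris/Mg2+/EDTA buffer at pH 8.0. For rat A1, [3H]R-PIA bound cerebral cortex membranes, with adenosine deaminase (3 units/mL) present, including a 30 min preincubation at 30 °C.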

Adenosine receptor A2a = Adenosine receptor A2a (Rattus norvegicus, UniProt P30543); assay: Inhibition of [3H]-CGS- 21680 binding to Adenosine A2A receptor in rat striatal membranes.; assay type: cell membranes, Membrane
Adenosine receptor A3 [7] = molecular target: T5, Adenosine receptor A3 (Rattus norvegicus, UniProt P28647); assay: Displacement of specific [125I]AB-MECA binding at rat Adenosine A3 receptor stably expressed in CHO cells; assay type: cell-based
T5 sequence (P28647 whole entry): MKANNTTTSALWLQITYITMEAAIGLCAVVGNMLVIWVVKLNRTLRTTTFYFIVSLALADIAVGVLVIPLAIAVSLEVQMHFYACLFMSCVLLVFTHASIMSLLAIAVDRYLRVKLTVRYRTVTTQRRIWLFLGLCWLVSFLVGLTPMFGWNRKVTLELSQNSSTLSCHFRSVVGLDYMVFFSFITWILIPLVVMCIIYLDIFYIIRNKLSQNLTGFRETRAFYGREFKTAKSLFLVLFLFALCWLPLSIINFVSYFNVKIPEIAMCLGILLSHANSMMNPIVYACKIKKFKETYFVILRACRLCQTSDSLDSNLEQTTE

Rattus norvegicus [8] = organism: Rattus norvegicus; assay: Ratio of the binding affinities against rat A3 receptor / human A3 receptor, Ki([…]) / Ki (hA3).; procedure, shortened: as §7
Rattus norvegicus [9] = organism: Rattus norvegicus; assay: Ratio of the binding affinities against rat A3 receptor / rat A3 receptor, Ki(rA1) / Ki (rA3).; procedure, shortened: as §7
[10] = molecular target: Adenosine receptor A2a (Rattus norvegicus) (UniProt P30543); assay: as §5; assay type: cell membranes; conditions: Membrane; procedure, shortened: as §6

Sequence of Adenosine receptor A2a (Rattus norvegicus) (P30543 whole entry): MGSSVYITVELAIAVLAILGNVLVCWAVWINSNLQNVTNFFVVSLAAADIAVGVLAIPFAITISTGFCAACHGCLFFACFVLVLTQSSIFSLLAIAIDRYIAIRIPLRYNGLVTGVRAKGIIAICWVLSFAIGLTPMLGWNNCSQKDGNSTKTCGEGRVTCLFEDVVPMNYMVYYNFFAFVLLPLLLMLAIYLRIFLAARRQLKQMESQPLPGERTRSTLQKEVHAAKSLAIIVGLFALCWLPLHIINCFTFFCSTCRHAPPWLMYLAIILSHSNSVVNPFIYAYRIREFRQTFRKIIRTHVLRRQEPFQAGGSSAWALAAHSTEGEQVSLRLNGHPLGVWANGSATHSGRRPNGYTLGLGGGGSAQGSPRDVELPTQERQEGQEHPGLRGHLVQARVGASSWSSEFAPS
Sequence of Adenosine receptor A2a (P30543 whole entry): as above

Compound | pKi [1] | Ki (Adenosine receptor A1) [µM] | Ki (Adenosine receptor A3 [5]) [µM] | further results
CCNC(=O)c1c(C)nc(-c2ccccc2)c(C(=O)OCC)c1CC | – | – | – | inhibition [2]: < 10%; inhibition [3]: < 10%; inhibition [4]: < 10%
CCCSC(=O)c1c(CC)nc(-c2ccccc2)c(C(=O)OCC)c1CC | 7.8 | – | – | –
CCCOC(=O)c1c(-c2ccc(F)cc2)nc(CC)c(C(=O)SCC)c1CCC | 7.51 | 41 | 0.0311 | inhibition [4]: 50%; Ratio (Rattus norvegicus [6]): 1300
CCCOC(=O)c1c(-c2ccccc2)nc(CC)c(C(=O)SCCOC2CCCCO2)c1CCC (stereo not given) | – | – | 0.517 | inhibition [2]: 18%; inhibition [4]: < 10%
CCCOC(=O)c1c(-c2ccccc2)nc(CC)c2c1CCOC2=O | – | 11.2 | – | inhibition [3]: < 10%; inhibition [4]: 20%
CCOC(=O)c1c(-c2ccccc2)nc(CCOC)c(C(=O)SCC)c1CC | 7.77 | – | – | –
CCCOC(=O)c1c(-c2ccccc2)nc(CC)c(C(=O)SCC(F)(F)F)c1CCC | 7.74 | 8.29 | 0.0181 | Ki (Adenosine receptor A2a): 6.14 µM; Ki (Adenosine receptor A3 [7]): 0.495 µM; Ratio (Rattus norvegicus [6]): 460; Ratio (Rattus norvegicus [8]): 27; Ratio (Rattus norvegicus [9]): 17
CCCOC(=O)c1c(-c2cccc(F)c2)nc(CC)c(C(=O)SCC)c1CCC | 7.54 | 8.2 | 0.0289 | Ki (Adenosine receptor A2a): 28.1 µM; Ratio (Rattus norvegicus [6]): 280
CCCOC(=O)c1c(-c2ccccc2)nc(CC)c(C(=O)SCC)c1CCCF | 7.22 | 8.09 | 0.0599 | Ki (Adenosine receptor A2a): 27.4 µM; Ki (Adenosine receptor A3 [7]): 0.9 µM; Ratio (Rattus norvegicus [6]): 140; Ratio (Rattus norvegicus [8]): 15; Ratio (Rattus norvegicus [9]): 9
CCCOC(=O)c1c(-c2cccc(Cl)c2)nc(CC)c(C(=O)SCCC)c1CC | 8.1 | – | – | –
CCOC(=O)c1c(-c2cccc(Cl)c2)nc(CC)c(C(=O)SCC)c1CC | 7.87 | – | – | –
CCCc1nc(-c2ccccc2)c(C(=O)OCC)c(CC)c1C(=O)SCC | 7.48 | – | – | –

The next lines start with results.

pKi [1] | Ki (Adenosine receptor A1) [µM] | Ki (Adenosine receptor A3 [5]) [µM] | Compound | further results
6.11 | – | – | CCOC(=O)c1c(C)nc(-c2ccccc2)c(C(=O)OCC)c1C(OC)OC | –
5.56 | – | – | CCOC(=O)c1c(C)nc(-c2ccccc2)c(C(=O)OCc2ccccc2)c1C#Cc1ccccc1 | –
5.89 | – | – | CCOC(=O)c1c(-c2ccccc2)nc(CC)c(C(=O)O)c1CC | –
5.47 | – | – | CCOC(=O)c1c(C2CCCC2)nc(CC)c(C(=O)SCC)c1CC | –
5.41 | – | – | CCOC(=O)c1c(C)nc(C2CCCC2)c(C(=O)OCc2ccccc2)c1C#Cc1ccccc1 | –
7.37 | – | – | CCOC(=O)c1c(-c2ccccc2)nc(C)c(C(=O)SCC)c1CC | –
5.58 | – | – | CCSC(=O)c1c(C)nc(-c2ccccc2)c(C(=O)OCc2ccccc2)c1CC | –
6.78 | – | – | CCOC(=O)c1c(-c2ccccc2)nc(C)c(C(=O)SCCOC)c1CC | –
6.96 | 16 | 0.109 | CCCOC(=O)c1c(-c2ccccc2)nc(CCOCc2ccccc2)c(C(=O)SCC)c1CCC | –
6.61 | 0.49 | 0.243 | CCOC(=O)c1c(-c2ccccc2)nc(CC)c(C(=O)SCC)c1CCN1C(=O)c2ccccc2C1=O | Ki (Adenosine receptor A2a): 1.14 µM; Ratio (Rattus norvegicus [6]): 2
5.7 | 5.79 | 1.99 | CCOC(=O)c1c(-c2ccccc2)nc(CC)c2c1CCCNC2=O | Displacement [10]: < 10%
